CCR6 antagonist = blocks CCL20-driven beta-arrestin recruitment at human CCR6; CHO-K1 CCR6 PathHunter beta-arrestin, luminescence, CCL20-stimulated; inhibition, % at 20 µM; 340,000 compounds, 0.49% hits; P51684;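 active = compounds whose inhibition of the agonist-driven luminescence signal at 20 µM reaches about 50%, limit read from the data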;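 note: cells stimulated with CCL20 at 14 nM final; plate controls were DMSO with CCL20 for no effect and DMSO without agonist for full effect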
APJ antagonist = APJ receptor antagonism. CHO-K1 APJ beta-arrestin complementation, luminescence. inhibition, % at 20 µM. 330,000 compounds, 0.32% hits;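 active = inhibition above about 40% at 20 µM, limit read from the data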;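 note: cells challenged with 10 nM apelin-13 agonist together with compound; plate controls were apelin-13 plus DMSO wells for no effect and DMSO wells lacking apelin-13 for full effect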
APJ ag = activates the human apelin receptor APJ. P35414. CHO-K1 APJ PathHunter beta-arrestin, luminescence; 0% DMSO wells, 100% apelin. activation, % at 20 µM. 330,000 compounds, 0.11% hits. AID 2520;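 active = activation more than six SD over the plate average, tested at 20 µM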;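 note: 0% = DMSO alone and 100% = apelin-13 at 10 nM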
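Assay system – PathHunter CHO-K1 APJ (AGTRL-1) beta-arrestin reporter cells · Compound – one dose, 20 µM compound, 1% DMSO · Timing – compound 90 min 25 °C, reagent 1 h · Measured by – luminescence from split beta-galactosidase complementation, Galacton Star/Emerald II substrate · Measure – beta-arrestin recruitment to APJ as agonist activity, luminescent signal · Benchmarks – DMSO vs Apelin-13 10 nM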
EBI2 antag = EBI2 (human) antagonism; P32249; EBI2 beta-arrestin recruitment, luminescence, 7a,25-OHC stimulated; inhibition, % at 5 µM; 360,000 compounds, 0.81% hits; AID 651636; in the data active = inhibition above about 38%;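 note: enzyme fragment complementation signal reports receptor beta-arrestin coupling in cells; 0% = agonist plus DMSO wells and 100% = wells without agonist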
Beta2AR agonist = agonists of human beta-2 adrenergic receptor inducing internalization; Am2.2-beta2AR cells, FAP receptor internalization, flow cytometry; response, % (test concentration not listed); 340,000 compounds, 0.43% hits;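 active = response above a set limit, near 3 SD of response in nonfluorescent compounds, cut at about 42% in these data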
Target sequence (P07550 whole entry, looked up): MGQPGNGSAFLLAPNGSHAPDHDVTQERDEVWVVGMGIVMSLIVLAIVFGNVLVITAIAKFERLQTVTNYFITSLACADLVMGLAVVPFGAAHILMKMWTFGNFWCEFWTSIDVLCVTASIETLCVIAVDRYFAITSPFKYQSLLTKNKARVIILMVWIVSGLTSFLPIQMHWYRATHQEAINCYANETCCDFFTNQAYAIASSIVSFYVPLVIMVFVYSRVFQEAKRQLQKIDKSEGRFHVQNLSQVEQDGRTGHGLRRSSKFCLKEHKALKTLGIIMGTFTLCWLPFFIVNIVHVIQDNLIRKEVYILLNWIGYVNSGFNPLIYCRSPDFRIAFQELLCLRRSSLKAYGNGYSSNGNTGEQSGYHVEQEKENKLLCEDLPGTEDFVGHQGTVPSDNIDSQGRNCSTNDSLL
CXCR6 block = CXCR6 (human) receptor inhibition; O00574; CHO-K1 PathHunter CXCR6 beta-arrestin, luminescence; inhibition, % at 20 µM; 360,000 compounds, 0.36% hits; in the data active = inhibition above about 34%, passing the limit was not always enough;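 note: antagonist mode with CXCL16 agonist at 10 nM final; 0% = 10 nM CXCL16 with DMSO and 100% = unstimulated wells without agonist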
EBI2 conf = confirmation of human EBI2 receptor antagonists. EBI2 beta-arrestin luminescence, 7a,25-OHC antagonism. AID 651997. inhibition, % at 5 µM. shares compounds with EBI2 antag. 2,400 compounds, 29% hits;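 active = inhibition of at least 50%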
EBI2 agonist = activates EBI2, counter-screen for EBI2 antagonists. 2,400 tested, under 10 active. AID 652000. activation, % at 5 µM. EBI2-expressing cells, agonist mode, luminescence, 60 min; 0% vehicle, 100% 7α,25-dihydroxycholesterol control. shares compounds with EBI2 antag;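 active = activation of at least 50%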
bGal cs = beta-galactosidase inhibition counter-screen. shares compounds with EBI2 antag. purified beta-galactosidase, luminescent Galacton Star, 15 min. inhibition, % at 5 µM. 2,400 compounds, 1% hits. AID 652176;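 active = replicate-average signal at least 3 plate SD below neutral wells, shown as high inhibition, flagging enzyme-inhibiting false positives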;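 note: 0% = DMSO wells with enzyme and 100% = wells lacking enzyme; higher means stronger loss of beta-gal luminescence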
Numbers without * were called inactive; / = no result shown. The list is not random: actives were taken first. Their share in the collection is about 1.8%.

SMILES | CCR6 antagonist | APJ antagonist | APJ ag | EBI2 antag | Beta2AR agonist | CXCR6 block | EBI2 conf | EBI2 agonist | bGal cs
COC(=O)c1ccc(OC(=O)CS(=O)c2ccccc2[N+](=O)[O-])cc1 (configuration not stated) | -16 | -19 | -4 | -10 | 6 | -1 | / | / | /
O=C(/C=C/c1ccc(Br)cc1)c1ccc(NC(=O)c2ccco2)cc1 | 0 | 5 | -1 | 43* | -9 | 2 | 9 | -1 | -8
CC(C)(C)c1ccc(OCc2ccc(C(=O)N/N=C/c3ccc([N+](=O)[O-])cc3)o2)cc1 | 1 | -9 | 0 | 0 | 5 | -10 | / | / | /
COc1ccc2sc(-c3ccccc3OC)c(-c3ccc(SC)cc3)c2c1 | / | / | / | 16 | / | 8 | / | / | /
CC(C)c1ccc(Nc2ncc3c(n2)CCN(C(=O)Nc2ccc(F)c(Cl)c2)C3)cc1 | / | / | / | 52* | / | -12 | 20 | 1 | 3
COc1ccc(NC(=O)/C=C/c2ccc(OC(F)F)cc2)cn1 | 9 | -11 | 0 | 23 | 10 | -2 | / | / | /
Cc1cc(C(=O)N2CCN(C/C=C/c3ccccc3)CC2)cs1 | 3 | -13 | -5 | 46* | -13 | 4 | 31 | 3 | 1
O=C(CCC1CCCC1)NNC(=O)COc1ccc(Br)cc1 | -1 | 6 | -1 | 79* | 0 | 2 | 37 | -1 | -7
N#Cc1c(-c2ccccc2)cc(-c2ccc(O)cc2)nc1N | 8 | -11 | -4 | 11 | -10 | 1 | / | / | /
CC1=NN(c2ccc(Cl)cc2)C(=O)C1C(c1ccccc1O)c1c(C)[nH]n(-c2ccc(Cl)cc2)c1=O (configuration not stated) | -3 | 3 | 0 | 65* | 6 | 25 | 35 | 1 | -7
Cn1c(NCc2ccco2)nc2c1c(=O)n(Cc1ccc(Cl)c(Cl)c1)c(=O)n2C | 0 | -8 | 5 | 46* | 6 | 10 | 35 | 0 | 6
CSCCC(c1nnnn1-c1c(C)cccc1C)N1CCN(C/C=C/c2ccccc2)CC1 (configuration not stated) | / | / | / | 53* | / | 11 | 8 | -1 | -13
Cc1ccc2[nH]c(C(=O)N3CCN(c4cccc(Cl)c4)CC3)cc2c1 | -15 | -28 | -2 | 54* | -8 | -6 | 47 | 0 | 6
Cc1ccc2nc(-c3ccc(C#N)cc3)c(Cc3ccccc3C(F)(F)F)n2c1 | / | / | / | 47* | / | 15 | 13 | -1 | -9
CC(C)(C(=O)N1CCC1(C)C(=O)NS(=O)(=O)c1ccc(C#N)cc1)c1ccccc1 (configuration not stated) | / | / | / | 0 | / | 0 | / | / | /
CC1(C(=O)NS(=O)(=O)C2CC2)CCCN(C(=O)c2ccc(F)cc2Cl)C1 (configuration not stated) | / | / | / | -2 | / | -14 | / | / | /
CCN(CC)CCNc1ncnc2c1sc1nc(N3CCOCC3)c3c(c12)CCCC3 | 18 | -3 | -2 | 17 | 25 | -13 | / | / | /
C[C@@]12CCC3[C@@](CCC4[C@@]3(C)CCC[C@@]4(C)C(=O)N3CCOCC3)(CC1=O)C2 (some centres not stated) | 15 | -4 | -1 | 5 | 4 | 15 | / | / | /
N/C(=N\OC(=O)c1cccnc1)c1ccc(Cl)cc1Cl | -9 | -61 | 4 | -1 | -13 | -6 | / | / | /
CCOc1ccccc1OCc1nn2c(COc3ccccc3)nnc2s1 | 2 | 24 | -4 | 31 | 7 | 10 | / | / | /
COC(=O)c1ccc(COc2cccn3c(N(C)C(=O)CCC4CCCC4)c(C)nc23)cc1 | / | / | / | 4 | / | -2 | / | / | /
N#Cc1ccc(NC(=O)Nc2cccc(C#N)c2)cc1 | -4 | / | / | -8 | 13 | -11 | / | / | /
O=C1NC(=O)/C(=C/c2cccc([N+](=O)[O-])c2)N1 | 12 | 0 | -4 | 0 | -1 | 15 | / | / | /
CC(C)(C)S(=O)N1Cc2cc(C(=O)NCc3ccc4c(c3)OCO4)nc(-c3cccc(-c4ccccc4)c3)c2[C@@H]1CCO (some centres not stated) | / | / | / | 46* | / | 4 | 23 | -1 | 6

Screening results deposited in PubChem BioAssay by several laboratories.
